Experimental data as given in ChEMBL document CHEMBL1155439, “Transient receptor potential ankyrin 1 (TRPA1) channel as emerging target for novel analgesics and anti-inflammatory agents” (J Med Chem, 2010).
pEC50, pIC50: −log10 of the molar value.

Columns and labels:
[1] = target: T1, Transient receptor potential cation channel subfamily A member 1 (Homo sapiens, UniProt O75762); experiment: Agonist activity at human TRPA1 channel expressed in HEK293 cells assessed as increase in membrane currents; assay type: functional, cell-based
T1 sequence (O75762 whole entry): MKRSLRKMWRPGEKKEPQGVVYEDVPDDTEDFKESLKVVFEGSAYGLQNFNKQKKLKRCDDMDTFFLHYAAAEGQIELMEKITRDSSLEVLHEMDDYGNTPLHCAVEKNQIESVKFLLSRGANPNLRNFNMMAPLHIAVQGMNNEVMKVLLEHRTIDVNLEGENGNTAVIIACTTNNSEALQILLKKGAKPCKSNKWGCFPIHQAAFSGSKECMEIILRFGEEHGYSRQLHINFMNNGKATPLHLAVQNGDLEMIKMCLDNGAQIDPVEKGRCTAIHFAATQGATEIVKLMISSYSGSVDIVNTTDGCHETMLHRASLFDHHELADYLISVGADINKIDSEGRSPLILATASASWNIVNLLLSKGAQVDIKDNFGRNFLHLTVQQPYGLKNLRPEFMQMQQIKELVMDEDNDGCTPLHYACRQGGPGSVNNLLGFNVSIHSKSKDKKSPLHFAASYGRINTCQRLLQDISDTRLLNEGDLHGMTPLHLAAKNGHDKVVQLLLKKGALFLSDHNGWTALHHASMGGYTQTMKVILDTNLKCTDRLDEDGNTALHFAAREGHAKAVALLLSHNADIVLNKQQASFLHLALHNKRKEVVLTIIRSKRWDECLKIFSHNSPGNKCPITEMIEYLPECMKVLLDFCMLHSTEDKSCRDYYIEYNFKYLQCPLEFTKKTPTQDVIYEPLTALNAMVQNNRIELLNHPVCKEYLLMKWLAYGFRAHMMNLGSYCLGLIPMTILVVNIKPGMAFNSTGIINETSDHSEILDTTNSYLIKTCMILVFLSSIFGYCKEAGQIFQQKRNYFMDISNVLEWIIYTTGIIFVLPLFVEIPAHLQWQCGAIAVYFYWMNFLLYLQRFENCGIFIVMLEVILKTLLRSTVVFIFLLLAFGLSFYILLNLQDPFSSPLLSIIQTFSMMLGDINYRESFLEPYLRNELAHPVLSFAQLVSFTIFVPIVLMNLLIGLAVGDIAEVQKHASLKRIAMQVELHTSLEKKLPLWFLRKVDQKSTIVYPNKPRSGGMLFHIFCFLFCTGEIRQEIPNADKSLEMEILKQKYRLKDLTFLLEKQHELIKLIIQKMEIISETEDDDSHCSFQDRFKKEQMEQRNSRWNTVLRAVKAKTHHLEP

[2] = target: T1, Transient receptor potential cation channel subfamily A member 1; experiment: Agonist activity at human TRPA1 channel expressed in HEK293 cells assessed as increase in intracellular calcium influx; assay type: functional, cell-based
[3] = target: T1, Transient receptor potential cation channel subfamily A member 1; experiment: Agonist activity at human TRPA1 channel expressed in CHO cells assessed as increase in intracellular calcium levels; assay type: functional, cell-based
[4] = target: T1, Transient receptor potential cation channel subfamily A member 1; experiment: Activation of TRPA1 channel
How it was run: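 Cell lines transfected with TRPA1 and loaded with a calcium-sensitive dye, read on FLIPR. Calcium influx is counted as the change in fluorescence above background. Each material was tested by preincubation or by direct addition. Calcium counts are expressed as a percentage of the control calcium count.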

[5] = target: T1, Transient receptor potential cation channel subfamily A member 1; experiment: Activation of TRPA1 channel expressed in CHO cells assessed as increase in intracellular calcium levels; assay type: cell-based
[6] = target: T2, Transient receptor potential cation channel subfamily A member 1 (Rattus norvegicus, UniProt Q6RI86); experiment: Agonist activity at TRPA1 channel in rat DRG neurons assessed as increase in intracellular calcium influx; assay type: functional, cell-based
T2 sequence (Q6RI86 whole entry): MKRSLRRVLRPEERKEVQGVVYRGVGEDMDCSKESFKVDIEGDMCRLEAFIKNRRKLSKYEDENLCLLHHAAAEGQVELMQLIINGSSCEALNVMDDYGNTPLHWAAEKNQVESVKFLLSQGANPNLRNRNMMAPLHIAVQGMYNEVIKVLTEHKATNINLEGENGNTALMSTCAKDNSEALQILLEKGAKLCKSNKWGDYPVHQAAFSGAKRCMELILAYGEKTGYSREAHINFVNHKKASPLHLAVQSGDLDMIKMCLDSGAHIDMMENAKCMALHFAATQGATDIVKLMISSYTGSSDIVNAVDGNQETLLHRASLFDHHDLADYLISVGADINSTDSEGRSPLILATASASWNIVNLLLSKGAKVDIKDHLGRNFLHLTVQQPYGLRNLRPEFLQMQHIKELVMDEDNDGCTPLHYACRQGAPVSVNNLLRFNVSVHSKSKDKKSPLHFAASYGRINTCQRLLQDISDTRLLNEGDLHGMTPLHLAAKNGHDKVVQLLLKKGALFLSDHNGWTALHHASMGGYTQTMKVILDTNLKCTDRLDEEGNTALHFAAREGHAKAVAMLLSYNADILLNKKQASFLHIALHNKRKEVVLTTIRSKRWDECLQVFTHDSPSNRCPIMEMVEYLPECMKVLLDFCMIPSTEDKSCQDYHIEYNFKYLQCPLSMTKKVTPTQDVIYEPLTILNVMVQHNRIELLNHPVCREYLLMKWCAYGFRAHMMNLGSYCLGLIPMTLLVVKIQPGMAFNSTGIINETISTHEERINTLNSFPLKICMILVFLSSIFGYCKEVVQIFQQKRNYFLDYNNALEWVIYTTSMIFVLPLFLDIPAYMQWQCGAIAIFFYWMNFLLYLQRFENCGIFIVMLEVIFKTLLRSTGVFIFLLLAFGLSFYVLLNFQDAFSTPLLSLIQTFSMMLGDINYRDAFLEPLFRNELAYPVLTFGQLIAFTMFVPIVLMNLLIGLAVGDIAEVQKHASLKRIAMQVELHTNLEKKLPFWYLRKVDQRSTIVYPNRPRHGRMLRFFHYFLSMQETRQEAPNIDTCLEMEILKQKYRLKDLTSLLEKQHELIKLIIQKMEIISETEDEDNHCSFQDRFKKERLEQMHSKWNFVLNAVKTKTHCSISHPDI

[7] = target: T2, Transient receptor potential cation channel subfamily A member 1; experiment: Agonist activity at rat TRPA1 channel expressed in HEK293 cells assessed as increase in intracellular calcium influx; assay type: functional, cell-based
[8] = target: T1, Transient receptor potential cation channel subfamily A member 1; experiment: Antagonist activity at human TRPA1 channel assessed as inhibition of allyl isothiocyanate-induced intracellular calcium influx; assay type: functional, cell-based
[9] = target: T3, Transient receptor potential cation channel subfamily A member 1 (Mus musculus, UniProt Q8BLA8); experiment: Agonist activity at mouse TRPA1 channel expressed in CHO cells assessed as increase in intracellular calcium influx; assay type: functional, cell-based
T3 sequence (Q8BLA8 whole entry): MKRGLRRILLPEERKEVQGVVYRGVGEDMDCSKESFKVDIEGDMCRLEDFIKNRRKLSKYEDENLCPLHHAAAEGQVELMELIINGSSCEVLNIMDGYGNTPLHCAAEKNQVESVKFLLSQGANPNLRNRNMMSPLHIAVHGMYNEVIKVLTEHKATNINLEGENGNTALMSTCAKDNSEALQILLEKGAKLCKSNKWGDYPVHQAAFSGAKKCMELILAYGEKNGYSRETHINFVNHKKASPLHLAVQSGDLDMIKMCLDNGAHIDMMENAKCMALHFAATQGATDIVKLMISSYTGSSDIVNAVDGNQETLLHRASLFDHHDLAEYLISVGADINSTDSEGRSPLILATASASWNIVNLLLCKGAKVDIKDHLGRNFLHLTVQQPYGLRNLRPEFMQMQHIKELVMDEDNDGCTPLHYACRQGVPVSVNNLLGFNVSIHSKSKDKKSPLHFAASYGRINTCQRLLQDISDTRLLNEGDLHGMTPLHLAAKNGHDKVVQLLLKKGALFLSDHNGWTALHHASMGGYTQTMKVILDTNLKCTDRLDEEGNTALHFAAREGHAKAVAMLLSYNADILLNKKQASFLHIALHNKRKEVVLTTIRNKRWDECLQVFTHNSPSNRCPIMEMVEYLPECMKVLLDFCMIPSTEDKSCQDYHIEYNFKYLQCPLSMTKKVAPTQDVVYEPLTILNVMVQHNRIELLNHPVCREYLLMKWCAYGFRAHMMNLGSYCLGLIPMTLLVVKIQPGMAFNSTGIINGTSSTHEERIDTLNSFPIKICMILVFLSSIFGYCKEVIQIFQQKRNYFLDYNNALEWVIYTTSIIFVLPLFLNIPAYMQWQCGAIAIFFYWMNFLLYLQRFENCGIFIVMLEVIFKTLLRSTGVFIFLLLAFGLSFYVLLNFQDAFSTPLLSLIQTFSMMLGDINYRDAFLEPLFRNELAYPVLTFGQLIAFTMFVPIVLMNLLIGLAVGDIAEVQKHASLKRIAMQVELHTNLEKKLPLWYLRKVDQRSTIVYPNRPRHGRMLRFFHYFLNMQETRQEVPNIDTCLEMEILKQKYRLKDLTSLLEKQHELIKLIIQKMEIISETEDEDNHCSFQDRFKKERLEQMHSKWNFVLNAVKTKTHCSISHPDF

[10] = target: Transient receptor potential cation channel subfamily V member 1 (Rattus norvegicus, UniProt O35433); experiment: Activation of rat TRPV1 channel
Transient receptor potential cation channel subfamily V member 1 (Rattus norvegicus, UniProt O35433), sequence (O35433 whole entry): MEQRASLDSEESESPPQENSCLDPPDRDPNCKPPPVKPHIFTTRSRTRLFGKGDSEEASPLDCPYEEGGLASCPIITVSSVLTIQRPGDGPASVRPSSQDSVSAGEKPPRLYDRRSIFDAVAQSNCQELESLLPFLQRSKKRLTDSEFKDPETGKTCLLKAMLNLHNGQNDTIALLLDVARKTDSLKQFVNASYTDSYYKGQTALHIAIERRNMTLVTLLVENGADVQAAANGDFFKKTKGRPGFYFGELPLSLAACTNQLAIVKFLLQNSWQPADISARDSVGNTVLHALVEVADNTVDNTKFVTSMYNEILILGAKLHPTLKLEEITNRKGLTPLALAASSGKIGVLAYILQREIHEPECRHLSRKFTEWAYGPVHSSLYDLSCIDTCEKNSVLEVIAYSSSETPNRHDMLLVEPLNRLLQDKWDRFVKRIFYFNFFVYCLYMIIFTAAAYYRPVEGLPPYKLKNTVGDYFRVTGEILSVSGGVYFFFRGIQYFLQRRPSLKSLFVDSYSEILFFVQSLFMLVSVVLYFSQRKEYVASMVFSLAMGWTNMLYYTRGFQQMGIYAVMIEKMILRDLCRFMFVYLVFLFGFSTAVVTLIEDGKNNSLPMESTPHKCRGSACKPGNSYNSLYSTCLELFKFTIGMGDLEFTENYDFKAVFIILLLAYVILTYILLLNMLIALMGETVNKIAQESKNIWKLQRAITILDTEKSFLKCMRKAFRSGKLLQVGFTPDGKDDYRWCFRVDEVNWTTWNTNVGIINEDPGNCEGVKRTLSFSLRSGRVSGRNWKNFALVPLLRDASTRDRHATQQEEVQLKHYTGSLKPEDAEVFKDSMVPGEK

[11] = target: T3, Transient receptor potential cation channel subfamily A member 1; experiment: Antagonist activity at mouse TRPA1 channel expressed in CHO cells assessed as blockade of agonist-induced whole cell conductance by electrophysiology; assay type: functional, cell-based
[12] = target: T3, Transient receptor potential cation channel subfamily A member 1; experiment: Agonist activity at TRPA1 channel in mouse dorsal root ganglion cells assessed as increase in intracellular calcium influx by radiometric Ca2+ imaging; assay type: functional, tissue-based
[13] = target: T3, Transient receptor potential cation channel subfamily A member 1; experiment: Agonist activity at mouse TRPA1 channel expressed in HEK293 cells assessed as increase in intracellular calcium influx; assay type: functional, cell-based
[14] = target: Transient receptor potential cation channel subfamily V member 1 (Homo sapiens, UniProt Q8NER1); experiment: Activation of TRPV1 channel
Transient receptor potential cation channel subfamily V member 1 (Homo sapiens, UniProt Q8NER1), sequence (Q8NER1 whole entry): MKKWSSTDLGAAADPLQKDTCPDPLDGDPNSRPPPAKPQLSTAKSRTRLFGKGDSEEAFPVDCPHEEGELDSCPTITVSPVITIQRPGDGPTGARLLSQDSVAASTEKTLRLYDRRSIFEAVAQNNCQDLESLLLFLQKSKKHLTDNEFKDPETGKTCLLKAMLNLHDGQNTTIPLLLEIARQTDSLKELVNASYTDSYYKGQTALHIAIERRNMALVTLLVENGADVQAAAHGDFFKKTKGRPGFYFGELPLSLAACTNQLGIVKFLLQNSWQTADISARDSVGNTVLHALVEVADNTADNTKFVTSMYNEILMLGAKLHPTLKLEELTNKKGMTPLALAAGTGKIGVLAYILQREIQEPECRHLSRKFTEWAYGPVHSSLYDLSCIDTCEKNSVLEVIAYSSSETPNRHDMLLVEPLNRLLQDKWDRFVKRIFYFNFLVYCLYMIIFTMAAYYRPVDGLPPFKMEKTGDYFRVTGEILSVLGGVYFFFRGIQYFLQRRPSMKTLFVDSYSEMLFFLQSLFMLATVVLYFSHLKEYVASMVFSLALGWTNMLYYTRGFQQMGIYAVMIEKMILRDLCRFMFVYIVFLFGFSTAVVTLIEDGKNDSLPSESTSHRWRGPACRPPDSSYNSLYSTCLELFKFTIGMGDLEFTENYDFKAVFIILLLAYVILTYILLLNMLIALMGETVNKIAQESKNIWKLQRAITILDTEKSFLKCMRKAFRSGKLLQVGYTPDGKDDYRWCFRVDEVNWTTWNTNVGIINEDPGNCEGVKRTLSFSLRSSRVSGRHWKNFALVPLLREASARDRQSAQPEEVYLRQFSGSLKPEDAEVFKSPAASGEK

[15] = target: Transient receptor potential cation channel subfamily M member 8 (Homo sapiens, UniProt Q7Z2W7); experiment: Activation of TRPM8 channel
[16] = target: T1, Transient receptor potential cation channel subfamily A member 1; experiment: Antagonist activity at TRPA1 channel; assay type: functional
[17] = target: T1, Transient receptor potential cation channel subfamily A member 1; experiment: Antagonist activity at TRPA1 channel at 1 uM; assay type: functional
[18] = target: T1, Transient receptor potential cation channel subfamily A member 1; experiment: Antagonist activity at TRPA1 channel at 10 uM; assay type: functional
[19] = target: T1, Transient receptor potential cation channel subfamily A member 1; experiment: Agonist activity at human TRPA1 channel in HEK293 cells assessed as increase in intracellular calcium influx by radiometric Ca2+ imaging; assay type: functional, cell-based
[20] = target: T1, Transient receptor potential cation channel subfamily A member 1; experiment: Antagonist activity at human TRPA1 channel expressed in CHO cells assessed as inhibition of cinnamaldehyde-induced intracellular calcium influx; assay type: functional, cell-based

SMILES: O=C1/C(=C/c2nccs2)c2ccccc2N1Cc1ccccc1
- pEC50 [1]: 5.25

SMILES: NC(=O)c1cccc(-c2cccc(OC(=O)NC3CCCCC3)c2)c1 [URB-597]
- pEC50 [2]: 4.61

SMILES: CC1(C)CCC[C@]2(C)[C@@H](CC/C=C(/C=O)CC=O)[C@@H](C=O)CC[C@@H]12 [MIOGATRIAL]
- pEC50 [3]: 6.89

SMILES: CC(C)CCC(=O)c1ccoc1 [PERILLAKETONE]
- pEC50 [4]: 4.71

SMILES: CN1CCC[C@H]1c1cccnc1 [NICOTINE]
- pEC50 [4]: 4.77

SMILES: CCCCC/C=C/C=C1/C(=O)C=C[C@@H]1C/C=C\CCCC(=O)O
- pEC50 [4]: 5.25

SMILES: O=C/C=C/c1ccccc1
- pEC50 [5]: 5.19

SMILES: CCCCCc1cc(O)c2c(c1)OC(C)(CCC=C(C)C)C=C2 (configuration not stated) [CANNABICHROMENE]
- pEC50 [6]: 4.46
- pEC50 [7]: 7.22

SMILES: S=C=NCc1ccccc1 [BENZYL ISOTHIOCYANATE]
- pEC50 [4]: 6.50

SMILES: CCOc1ccccc1-c1csc(NC(=O)Cn2cnc3c2c(=O)n(C)c(=O)n3C)n1
- pIC50 [8]: > 6.00

SMILES: C=CCSSSCC=C [ALLITRIDIN]
- pEC50 [3]: 6.31

SMILES: C=CCSSCC=C
- pEC50 [3]: 5.12
- pEC50 [4]: 3.90

SMILES: CCCCC(CC)C1NC(=O)N(SC(Cl)(Cl)Cl)C1=O (configuration not stated) [CHLORDANTOIN]
- pEC50 [3]: 5.52

SMILES: COC(=O)C1=C(C)NC(C)=C(C(=O)OCCN(C)Cc2ccccc2)C1c1cccc([N+](=O)[O-])c1 (configuration not stated) [NICARDIPINE]
- pEC50 [9]: 6.30

SMILES: C=CCS[S+]([O-])CC=C (configuration not stated) [ALLICIN]
- pEC50 [10]: 4.29

SMILES: S=C=NCCc1ccccc1 [PHENETHYLISOTHIOCYANATE]
- pEC50 [4]: 5.00

SMILES: C=CC=O [ACROLEIN]
- pEC50 [4]: 6.10

SMILES: Cn1c(=O)c2c(ncn2CC(=O)Nc2nc(-c3ccccc3F)cs2)n(C)c1=O
- pIC50 [8]: > 6.00

SMILES: CC1CCC(C(C)C)C(O)C1 (configuration not stated) [MENTHOL]
- pEC50 [11]: 4.25

SMILES: Cn1c(=O)c2c(ncn2CC(=O)Nc2nc(-c3cccc(Cl)c3)cs2)n(C)c1=O
- pIC50 [8]: > 6.00

SMILES: C/C=C/C=O [CROTONALDEHYDE]
- pEC50 [4]: 4.80

SMILES: CC1(C)C[C@H]2C=C(C=O)[C@]3(C=O)C[C@]3(C)[C@H]2C1 [ISOVELLERAL]
- pEC50 [12]: 3.89
- pEC50 [13]: 5.59
- pEC50 [2]: 6.23

SMILES: CC(C)=CCC/C(C)=C/CC/C(C)=C/CSCC(=O)O [FARNESYLTHIOACETIC ACID]
- pEC50 [3]: 4.05

SMILES: C/C=C/C=C/C=C\CC/C=C/C(=O)NCC(C)(C)O
- pEC50 [14]: 5.96
- pEC50 [4]: 5.18

SMILES: O=C1NC(c2cccc([N+](=O)[O-])c2)=CCN1c1ccccc1O [ICILLIN]
- pEC50 [15]: 7.22
- pEC50 [2]: 4.00

SMILES: O=C(O)/C=C1/C(=O)N(Cc2ccccc2)c2ccc(F)cc21
- pEC50 [1]: 5.35

SMILES: CCCCC[C@H](O)/C=C/[C@H]1C=CC(=O)[C@@H]1CCCCCCC(=O)O [PROSTAGLANDIN A1]
- pEC50 [4]: 4.82

SMILES: CN1C(=O)c2cccc(CC(=O)Nc3nc(-c4ccc(Cl)cc4)cs3)c2C1=O
- pIC50 [16]: 6.30
- inhibition [17]: 39%
- inhibition [18]: 93%

SMILES: CCc1ccc(-c2csc(NC(=O)Cn3cnc4c3c(=O)n(C)c(=O)n4C)n2)cc1
- pIC50 [8]: > 6.00

SMILES: O=C(O)/C=C1/C(=O)N(CC2CCC2)c2c(F)cccc21
- pEC50 [1]: 5.94

SMILES: CC(C)CN1C(=O)/C(=C/C(=O)O)c2cccc(Cl)c21
- pEC50 [1]: 6.21

SMILES: CCCCCC(O)/C=C/C=O (configuration not stated) [4-HYDROXYNON-2-ENAL]
- pEC50 [6]: 4.70

SMILES: CCCCCCCC/C=C(\CCCCCCCC(=O)O)[N+](=O)[O-] [NITROLEIC ACID]
- pEC50 [19]: 6.00

SMILES: CCOC(=O)C1=C(C)NC(C)=C(C(=O)OC)C1c1cccc([N+](=O)[O-])c1 (configuration not stated) [NITRENDIPINE]
- pEC50 [9]: 5.42

SMILES: CCN(CC)C(=S)SSC(=S)N(CC)CC
- pEC50 [3]: 5.52

SMILES: CC1(C)CCC[C@@]2(C)[C@H]1CC[C@@]1(CO1)[C@@H]2CC/C=C(/C=O)CC=O [MIOGADIAL]
- pEC50 [3]: 6.70

SMILES: CCC(=N\O)/C(C)=C/c1cnccc1C
- pIC50 [20]: < 4.00

SMILES: CCCCCc1cc(O)c2c(c1)OC(C)(C)[C@@H]1CCC(C)=C[C@@H]21 [DRONABINOL]
- pEC50 [7]: 6.64

SMILES: COC(=O)c1cccc(CN2C(=O)/C(=C/C(N)=O)c3ccccc32)c1
- pEC50 [1]: 5.92

SMILES: CN1C(=O)c2cccc(CC(=O)Nc3nc(-c4cc(F)c(OC(F)F)c(F)c4)cs3)c2C1=O
- inhibition [17]: 92%
- inhibition [18]: 99%

SMILES: Cc1cc(-c2csc(NC(=O)Cc3cccc4c3C(=O)N(C)C4=O)n2)ccc1Cl
- pIC50 [16]: 6.60
- inhibition [17]: 83%
- inhibition [18]: 91%
